Reference: ChEMBL document CHEMBL4308847, “Discovery, Structure-Activity Relationship, and Biological Characterization of a Novel Series of 6-((1 H-Pyrazolo[4,3- b]pyridin-3-yl)amino)-benzo[ d]isothiazole-3-carboxamides as Positive Allosteric Modulators of the Metabotropic Glutamate Receptor 4 (mGlu4)” (J Med Chem, 2018)
The source made the active and inactive calls. The rule behind the calls is not given here.

Columns and labels:
[1] = biological target: T1, Metabotropic glutamate receptor 4 (Homo sapiens, UniProt Q14833); assay: (§1) Positive allosteric modulation of human mGlu4 receptor expressed in CHO cells co-expressing Gqi5 assessed as increase in glutamate-induced calcium mobilization preincubated for 142 secs followed by EC20 glutamate addition and subsequent EC80 glutamate addition after 147 secs by Fluo-4-AM dye based fluorescence assay; assay type: functional, cell-based
Summary of the method: (§2)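 CHO cells expressing human mGlu4 and Gqi5, plated at 30,000 cells/well and grown overnight at 37 °C, 5% CO2. Cells were loaded with 1 μM Fluo-4 AM for 45 min at 37 °C in HBSS/20 mM HEPES/2.5 mM probenecid. Compounds were run as 10-point, 1:3 dilution series. After 142 s, EC20 glutamate was added; 147 s later, EC80 glutamate. Fluorescence was normalized to the maximal glutamate response. EC50 and %Glu Max were fitted by four-parameter logistic, with maximum normalized to PHCCC.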

[2] = biological target: T1, Metabotropic glutamate receptor 4; assay: as §1, with “measured” for “subsequent EC80 glutamate addition”, “assay relative to control” for “assay”; assay type: functional, cell-based; summary of the method: as §2
[3] = biological target: T2, AhR (read out as CYP1A2 induction) (Homo sapiens, UniProt P35869); assay: Activation of AhR (unknown origin) assessed as CYP1A2 induction relative to control; assay type: ADME; conditions: read-out: FC
T2 sequence (P35869 whole entry): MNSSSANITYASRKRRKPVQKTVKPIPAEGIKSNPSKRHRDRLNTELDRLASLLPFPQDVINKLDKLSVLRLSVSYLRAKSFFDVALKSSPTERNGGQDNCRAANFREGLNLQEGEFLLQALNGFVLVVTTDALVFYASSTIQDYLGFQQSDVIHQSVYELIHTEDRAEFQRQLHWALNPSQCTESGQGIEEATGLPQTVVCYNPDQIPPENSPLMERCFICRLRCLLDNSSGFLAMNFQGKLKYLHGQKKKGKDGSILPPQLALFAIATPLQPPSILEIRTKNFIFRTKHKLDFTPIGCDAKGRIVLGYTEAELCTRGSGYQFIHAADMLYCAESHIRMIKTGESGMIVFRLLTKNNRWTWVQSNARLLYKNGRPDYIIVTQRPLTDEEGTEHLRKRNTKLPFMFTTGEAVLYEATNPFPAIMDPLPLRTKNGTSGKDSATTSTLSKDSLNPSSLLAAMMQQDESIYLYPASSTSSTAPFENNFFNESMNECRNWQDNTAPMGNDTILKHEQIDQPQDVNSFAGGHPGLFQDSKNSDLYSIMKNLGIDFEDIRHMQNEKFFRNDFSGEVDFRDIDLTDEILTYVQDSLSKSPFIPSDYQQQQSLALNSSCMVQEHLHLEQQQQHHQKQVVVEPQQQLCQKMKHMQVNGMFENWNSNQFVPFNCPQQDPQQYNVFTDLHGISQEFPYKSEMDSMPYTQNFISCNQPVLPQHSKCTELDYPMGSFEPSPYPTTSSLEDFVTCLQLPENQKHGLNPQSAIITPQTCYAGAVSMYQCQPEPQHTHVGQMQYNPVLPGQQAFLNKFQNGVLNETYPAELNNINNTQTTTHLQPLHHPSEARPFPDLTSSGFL

[4] = Intrinsic clearance in human liver microsomes at 1 uM preincubated for 5 mins followed by NADPH addition measured up to 45 mins by LC-MS/MS analysis; assay type: ADME, Microsome; conditions: read-out: CLH
Summary of the method: (§3)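 Intrinsic and predicted hepatic clearance derived from liver microsome incubations.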

[5] = Intrinsic clearance in rat liver microsomes at 1 uM preincubated for 5 mins followed by NADPH addition measured up to 45 mins by LC-MS/MS analysis; assay type: ADME, Microsome; conditions: read-out: CLH; summary of the method: as §3
[6] = Fraction unbound in human plasma after 4 hrs by equilibrium dialysis method; assay type: ADME, cell-free
[7] = Fraction unbound in rat plasma after 4 hrs by equilibrium dialysis method; assay type: ADME, cell-free
Cytochrome P450 1A2 = biological target: T3, Cytochrome P450 1A2 (Homo sapiens, UniProt P05177); assay: Inhibition of CYP1A2 in human liver microsomes using phenacetin as substrate preincubated for 15 mins followed by substrate addition and measured after 8 mins by LC-MS/MS analysis; assay type: ADME
T3 sequence (P05177 whole entry): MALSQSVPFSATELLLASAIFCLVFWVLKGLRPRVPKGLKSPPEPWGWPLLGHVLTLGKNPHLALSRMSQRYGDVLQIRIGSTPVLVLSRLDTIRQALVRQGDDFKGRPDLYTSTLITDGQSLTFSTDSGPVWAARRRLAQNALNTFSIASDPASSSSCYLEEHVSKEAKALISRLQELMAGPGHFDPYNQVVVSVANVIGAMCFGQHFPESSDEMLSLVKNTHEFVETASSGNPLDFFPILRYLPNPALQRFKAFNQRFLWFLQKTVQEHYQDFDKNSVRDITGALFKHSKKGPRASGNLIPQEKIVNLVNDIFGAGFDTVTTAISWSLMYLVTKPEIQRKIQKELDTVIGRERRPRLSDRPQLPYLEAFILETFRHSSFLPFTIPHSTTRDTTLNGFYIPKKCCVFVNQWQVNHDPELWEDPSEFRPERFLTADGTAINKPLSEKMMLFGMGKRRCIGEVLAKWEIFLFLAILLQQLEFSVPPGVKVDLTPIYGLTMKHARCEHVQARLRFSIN
Summary of the method: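 IC50 for CYP1A2 inhibition determined in human liver microsomes using specific probe substrate-metabolite pairs.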

[8] = biological target: Metabotropic glutamate receptor 4 (Rattus norvegicus, UniProt P31423); assay: (§4) Positive allosteric modulation of rat mGlu4 receptor expressed in HEK cells co-expressing GIRK1/2 assessed as increase in glutamate-induced thallium flux preincubated for 140 secs followed by glutamate addition and measured after 2.5 mins by FluoZin-2-AM dye based fluorescence assay; assay type: cell-based
Summary of the method: (§5)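 HEK cells co-expressing rat mGlu4 and GIRK1/2 were loaded for 1 h at room temperature with FluoZin-2 AM (330 nM final) in HBSS/20 mM HEPES pH 7.4. Compound was incubated 140 s, then thallium buffer with or without agonist was added. Reading continued for 2.5 min at room temperature. Potency was fitted by four-parameter logistic.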

[9] = biological target: Metabotropic glutamate receptor 4 (Rattus norvegicus) (UniProt P31423); assay: as §4, with “assay relative to control” for “assay”; assay type: cell-based; summary of the method: as §5
[10] = Clearance in rat administered as iv cassette dose; assay type: ADME, organism-based; conditions: in vivo
Summary of the method: (§6)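 IV cassette in male Sprague-Dawley rats (~300 g, n = 1 per experiment), cannulated in carotid artery and jugular vein and acclimated about one week. Plasma clearance, Vss, t1/2 and MRT were derived.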

[11] = Half life in rat administered as iv cassette dose; assay type: ADME, organism-based; conditions: in vivo; summary of the method: as §6
[12] = Plasma concentration in rat administered as iv cassette dose; assay type: ADME, organism-based; conditions: in vivo
Summary of the method: (§7)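 Cassette dosing in male Sprague-Dawley rats (~300 g, n = 1 per experiment), with carotid artery and jugular vein catheters. Animals acclimated about one week with food and water ad libitum. Plasma (ng/mL) and brain (ng/g) levels were measured and Kp calculated.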

[13] = Drug uptake in rat brain administered as iv cassette dose; assay type: ADME, organism-based; conditions: in vivo; summary of the method: as §7
[14] = Brain to plasma partition coefficient, Kp of the compound in rat administered as iv cassette dose; assay type: ADME, organism-based; conditions: brain and plasma, read-out: Kp; summary of the method: as §7
Rattus norvegicus = assay: Reversal of haloperidol-induced catalepsy in Sprague-Dawley rat assessed as decrease in latency to remove forepaws from bar at 10 mg/kg, po administered 30 mins prior to test; assay type: functional, organism-based
Summary of the method: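 Male Sprague-Dawley rats were randomized and given haloperidol 0.75 mg/kg i.p., then 60 min in home cage. Vehicle or compound (10 mg/kg) was given orally 30 min before catalepsy testing, N = 11–12 rats/group. Data analyzed by one-way ANOVA with Dunnett's test versus vehicle + haloperidol.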

[15] = Plasma concentration in Sprague-Dawley rat model of haloperidol-induced catalepsy at 10 mg/kg, po; assay type: ADME, organism-based; conditions: in vivo
Summary of the method: (§8)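 Male Sprague-Dawley rats given haloperidol 0.75 mg/kg i.p., then returned to cages for 60 min. Compound 10 mg/kg was dosed orally 30 min before catalepsy testing. Plasma, brain and CSF were then assayed, and free levels reported.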

[16] = Unbound plasma concentration in Sprague-Dawley rat model of haloperidol-induced catalepsy at 10 mg/kg, po; assay type: ADME, organism-based; conditions: in vivo; summary of the method: as §8
[17] = Drug uptake in brain of Sprague-Dawley rat model of haloperidol-induced catalepsy at 10 mg/kg, po; assay type: ADME, organism-based; conditions: in vivo, read-out: Drug uptake; summary of the method: as §8
[18] = Unbound drug level in brain of Sprague-Dawley rat model of haloperidol-induced catalepsy at 10 mg/kg, po; assay type: ADME, organism-based; conditions: in vivo; summary of the method: as §8
[19] = Drug uptake in cerebrospinal fluid of Sprague-Dawley rat model of haloperidol-induced catalepsy at 10 mg/kg, po; assay type: ADME, organism-based; conditions: in vivo, read-out: Drug uptake; summary of the method: as §8
[20] = AUC in rat at 15 mg/kg, po qd for 4 days measured on day 1 post dose; conditions: in vivo
[21] = AUC in rat at 15 mg/kg, po qd for 4 days measured on day 4 post dose; conditions: in vivo
[22] = Cmax in rat at 15 mg/kg, po qd for 4 days measured on day 1 post dose; conditions: in vivo
[23] = Cmax in rat at 15 mg/kg, po qd for 4 days measured on day 4 post dose; conditions: in vivo

T1 sequence (Q14833 whole entry): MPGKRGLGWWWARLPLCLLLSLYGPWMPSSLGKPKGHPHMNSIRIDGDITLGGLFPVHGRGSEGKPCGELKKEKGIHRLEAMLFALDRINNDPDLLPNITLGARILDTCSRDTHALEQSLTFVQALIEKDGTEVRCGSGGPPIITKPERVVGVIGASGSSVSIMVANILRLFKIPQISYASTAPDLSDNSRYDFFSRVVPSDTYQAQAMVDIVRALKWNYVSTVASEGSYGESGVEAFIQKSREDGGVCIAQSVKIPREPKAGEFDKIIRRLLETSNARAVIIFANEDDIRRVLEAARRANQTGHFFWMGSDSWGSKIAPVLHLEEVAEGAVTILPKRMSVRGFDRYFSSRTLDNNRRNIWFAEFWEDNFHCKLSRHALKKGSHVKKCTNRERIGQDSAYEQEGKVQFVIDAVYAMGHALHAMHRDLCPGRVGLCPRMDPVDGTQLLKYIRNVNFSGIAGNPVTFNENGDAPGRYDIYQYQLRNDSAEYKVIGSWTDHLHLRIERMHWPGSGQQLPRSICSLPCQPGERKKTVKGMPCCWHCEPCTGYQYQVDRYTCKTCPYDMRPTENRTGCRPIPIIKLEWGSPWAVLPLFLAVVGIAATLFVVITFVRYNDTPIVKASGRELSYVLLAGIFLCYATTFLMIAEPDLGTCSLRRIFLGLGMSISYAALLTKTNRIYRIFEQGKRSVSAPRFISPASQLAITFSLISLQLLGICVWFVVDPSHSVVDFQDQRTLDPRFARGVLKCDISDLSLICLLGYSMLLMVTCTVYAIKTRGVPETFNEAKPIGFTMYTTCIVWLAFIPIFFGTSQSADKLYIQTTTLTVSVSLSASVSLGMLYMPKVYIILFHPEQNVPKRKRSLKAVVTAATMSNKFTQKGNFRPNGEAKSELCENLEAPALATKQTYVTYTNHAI
Sequence of Metabotropic glutamate receptor 4 (Rattus norvegicus) (P31423 whole entry): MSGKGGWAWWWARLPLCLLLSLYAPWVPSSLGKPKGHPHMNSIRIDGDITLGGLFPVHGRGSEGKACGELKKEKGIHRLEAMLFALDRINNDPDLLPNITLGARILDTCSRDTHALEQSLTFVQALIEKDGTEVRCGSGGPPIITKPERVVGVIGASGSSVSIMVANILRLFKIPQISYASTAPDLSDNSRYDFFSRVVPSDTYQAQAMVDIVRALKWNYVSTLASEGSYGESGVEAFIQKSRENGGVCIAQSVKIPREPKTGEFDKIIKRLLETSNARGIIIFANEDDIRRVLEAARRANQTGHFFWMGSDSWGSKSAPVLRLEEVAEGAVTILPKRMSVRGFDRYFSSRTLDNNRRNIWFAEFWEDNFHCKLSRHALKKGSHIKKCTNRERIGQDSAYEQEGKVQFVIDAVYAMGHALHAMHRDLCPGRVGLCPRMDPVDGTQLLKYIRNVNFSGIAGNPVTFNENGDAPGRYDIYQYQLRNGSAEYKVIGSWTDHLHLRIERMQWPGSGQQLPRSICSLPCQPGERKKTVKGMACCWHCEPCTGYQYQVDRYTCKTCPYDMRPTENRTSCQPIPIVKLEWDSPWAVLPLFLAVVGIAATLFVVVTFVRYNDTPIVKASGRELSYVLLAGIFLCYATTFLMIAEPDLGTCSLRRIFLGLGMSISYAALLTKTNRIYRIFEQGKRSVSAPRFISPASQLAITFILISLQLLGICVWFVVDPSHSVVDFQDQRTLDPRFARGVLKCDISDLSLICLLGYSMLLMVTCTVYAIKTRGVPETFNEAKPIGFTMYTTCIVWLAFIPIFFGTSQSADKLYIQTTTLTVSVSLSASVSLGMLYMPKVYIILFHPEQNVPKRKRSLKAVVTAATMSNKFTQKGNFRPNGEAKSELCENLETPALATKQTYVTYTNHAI
Sequence of Metabotropic glutamate receptor 4 (Rattus norvegicus, UniProt P31423) (P31423 whole entry): as above

## CC(C)(C)Cc1noc2cc(Nc3n[nH]c4nccnc34)ccc12
[1]
  EC50: 860 nM
[2]
  %max: 83.5%
[3]
  fold induction: 6.4
[4]
  CLint scaled at 1 µM: 7.2 mL/min/kg
[5]
  CLint scaled at 1 µM: 62.5 mL/min/kg
[6]
  fraction unbound at 4 h: 0.023
[7]
  fraction unbound at 4 h: 0.023
Cytochrome P450 1A2
  IC50: 3.2 µM
[8]
  EC50: 501 nM
[9]
  %max: 98.7%
[10]
  clearance: 37.8 mL/min/kg
[11]
  half-life: 87.4 min
[12]
  Cp: 60.5 ng/mL
[13]
  Drug uptake: 285 ng/g
[14]
  Kp: 4.7
Rattus norvegicus
  Activity: Active
[15]
  concentration: 450 nM
[16]
  Cp(f): 11.2 nM
[17]
  concentration: 958 nM
[18]
  Drug uptake(free): 5.8 nM
[19]
  concentration: 627 nM
[20]
  AUC at 96 h: 624 ng·h/mL
[21]
  AUC at 96 h: 690 ng·h/mL
[22]
  Cmax: 86.3 ng/mL
[23]
  Cmax: 62.8 ng/mL
